Screening data (PubChem BioAssay)
PfM18AAP inh: PfM18AAP enzyme inhibition | inhibition, % at 7.35 µM | AID 1822 | actives 1.2% (n = 290,000) | recombinant PfM18AAP, H-Glu-NHMec fluorogenic cleavage;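 active means inhibition above the campaign mean inhibition over all tested compounds plus 3 SD, cut at about 28% in these data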
HGIII-sPLA2 inh: Inhibits HGIII-sPLA2 liposome hydrolysis, primary screen. Q9NZ20. QFRET BODIPY PC-A2 liposome hydrolysis, fluorescence. inhibition, % at 12.2 µM. actives 0.56% (n = 370,000);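 active means inhibition above mean plus 3 SD of compounds lying within the high and low control bounds, cut at about 19% in these data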
Target sequence (Q9NZ20 whole entry, looked up): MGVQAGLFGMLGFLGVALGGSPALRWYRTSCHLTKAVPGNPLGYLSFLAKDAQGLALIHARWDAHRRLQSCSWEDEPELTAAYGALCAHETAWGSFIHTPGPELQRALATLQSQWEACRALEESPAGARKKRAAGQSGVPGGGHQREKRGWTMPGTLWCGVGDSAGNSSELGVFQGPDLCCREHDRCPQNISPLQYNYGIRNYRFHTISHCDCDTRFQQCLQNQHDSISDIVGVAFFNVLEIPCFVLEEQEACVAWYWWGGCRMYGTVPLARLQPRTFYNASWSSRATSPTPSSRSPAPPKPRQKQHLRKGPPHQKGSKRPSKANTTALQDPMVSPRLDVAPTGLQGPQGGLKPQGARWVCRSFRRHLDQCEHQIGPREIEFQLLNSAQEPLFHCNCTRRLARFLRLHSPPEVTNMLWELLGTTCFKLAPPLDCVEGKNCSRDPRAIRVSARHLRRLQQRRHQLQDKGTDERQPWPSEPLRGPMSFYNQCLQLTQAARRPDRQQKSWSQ
IMP-1 inh-1: inhibitors of Pseudomonas aeruginosa IMP-1 metallo-beta-lactamase | inhibition, % at 5.6 µM | purified IMP-1, nitrocefin hydrolysis, epi-absorbance fluorescence | AID 1556 | actives 0.45% (n = 290,000);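 active means inhibition above the mean plus 3 SD of all compounds in the same screening run, cut at about 4.5% in these data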
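Assay system: purified recombinant IMP-1 beta-lactamase. Input: IMP-1 0.2 nM before substrate addition. Buffer or medium: Zinc- and detergent-supplemented HEPES buffer, pH 7.1. Schedule: 25 °C, 15 min preincubation, 25 min reaction. Signal: Epi-absorbance fluorescence, 480 nm excitation, 530 nm emission. Evaluation: percent inhibition from optical density relative to buffer-blank wells.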
VIM-2 inh: inhibitors of Pseudomonas aeruginosa VIM-2 metallo-beta-lactamase | purified VIM-2, nitrocefin hydrolysis, epi-absorbance fluorescence | actives 0.89% (n = 290,000) | inhibition, % at 5.6 µM | AID 1527;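 active means inhibition above the mean of all tested compounds plus 3 SD, cutoff set per screening run, cut at about 7.5% in these data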;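 further: red hydrolysis product quenches plate fluorescence so inhibitors raise well fluorescence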
IMP-1 inh-2: blocks IMP-1 metallo-beta-lactamase in VIM-2 selectivity screen. shares compounds with VIM-2 inh. purified IMP-1, nitrocefin hydrolysis, epi-absorbance fluorescence. inhibition, % at 5.6 µM. 1,300 tested, under 10 active. AID 1856; call rule not given here
VIM-2 FRET inh: inhibits VIM-2 in FRET assay to exclude epi-absorbance artifacts. shares compounds with VIM-2 inh. purified VIM-2, CCF2 FRET substrate hydrolysis. inhibition, % at 5.6 µM. actives 23% (n = 1,300). AID 1857;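 active means inhibition above the mean of all tested compounds plus 3 SD, cut at about 19% in these data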
TEM-1 counter: blocks E. coli TEM-1 beta-lactamase in VIM-2 selectivity screen; shares compounds with VIM-2 inh; AID 1866; inhibition, % at 5.6 µM; Purified TEM-1, nitrocefin hydrolysis, epi-absorbance fluorescence; actives 3% (n = 1,300);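 active means inhibition above that campaign's mean inhibition plus 3 SD, cut at about 0.46% in these data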
VIM-2 inh conf: confirmation of P. aeruginosa VIM-2 metallo-beta-lactamase inhibitors. shares compounds with VIM-2 inh. purified VIM-2, nitrocefin hydrolysis, epi-absorbance. inhibition, % at 5.6 µM. actives 96% (n = 1,300);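 active means inhibition of the VIM-2 beta-lactamase enzyme above about 11% from the earlier first-round screen, limit read from the data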
Hits are given with their value; n = inactive; x = not tested or not shown. A selection: hits, their analogues and other compounds. The true share with any hit is near 2.4%.

SMILES | PfM18AAP inh | HGIII-sPLA2 inh | IMP-1 inh-1 | VIM-2 inh | IMP-1 inh-2 | VIM-2 FRET inh | TEM-1 counter | VIM-2 inh conf
COc1cnc(-c2ccccn2)nc1Oc1ccccc1Cl | n | n | n | 17.1 | n | n | n | 45.8
Cc1ccc(CNC(=O)c2cc3c(=O)n(C)c4ccccc4c3n2C)o1 | n | n | n | n | x | x | x | x
O=C(NC1CCCCN(Cc2cccc(Cl)c2)C1=O)c1ccc(Cl)cc1Cl (stereo not given) | x | n | x | x | x | x | x | x
CN(/N=C/c1cccc(Br)c1)C1=NS(=O)(=O)c2ccccc21 | n | n | n | 16 | n | n | n | 23
CN1C2=NC(c3ccc4ccccc4c3)CC(=O)N2/C(=C\c2ccccc2)C1c1ccccc1C(F)(F)F (stereo not given) | x | n | x | x | x | x | x | x
O=C(COc1ccc2c3c(c(=O)oc2c1)CCCC3)NCCCn1ccnc1 | n | n | n | 30 | n | n | 1.4 | 41
CCN(CC)CCOC(=O)c1cccc2c1-c1ccccc1C2O (stereo not given) | n | n | n | 25 | n | n | n | 43
CC1CCN(CCCNC(=O)c2cc3c(=O)n(C)c4ccccc4c3n2C)CC1 | n | n | n | 21 | n | n | n | 31
COc1ccc(C(=O)NC(C)c2ccc(-n3ccnc3)cc2)c(OC)c1 (stereo not given) | n | n | n | 22 | n | n | n | 34
c1ccc2[nH]c(CN3CCN(c4ncnc5c4oc4ccccc45)CC3)nc2c1 | n | n | n | 15 | n | n | n | 27
CCC/C=C/c1ccc(CN2C(C)C(=O)N(Cc3cn(CCC4OCCCO4)nn3)CCS2(=O)=O)cc1 (stereo not given) | x | n | x | x | x | x | x | x
O=C(C1CCN(S(=O)(=O)c2ccc3[nH]c(=O)oc3c2)CC1)N1CCCC1 | x | n | x | x | x | x | x | x
CCn1c(SCC(=O)NNC(=S)Nc2ccc(C)cc2)nnc1-c1ccc(Cl)cc1 | n | n | n | n | x | x | x | x
Cn1c(C(=O)NCCN2CCCCCC2)cc2c(=O)n(C)c3ccccc3c21 | n | n | n | 19 | n | n | n | 29
Cc1c(C)c2c(OCC(=O)Nc3cccnc3)cc3c(c2oc1=O)CCC(C)(C)O3 | n | n | n | 41.5 | n | n | n | 51.9
FC(F)(F)c1cccc(NC(=S)NNC(=S)Nc2cccc(C(F)(F)F)c2)c1 | n | x | n | n | x | x | x | x
O=c1[nH]nc(-c2ccc(NCCCO)c([N+](=O)[O-])c2)c2ccccc12 | n | n | n | 24 | n | n | n | 34
COc1cc(NC(=O)C2CCCN2S(=O)(=O)c2ccc3c(c2)CC(C)N3C(C)=O)cc(OC)c1 (stereo not given) | n | n | n | n | x | x | x | x
O=C(COc1ccc(Cl)cc1Cl)NCCCn1ccnc1 | n | n | n | n | x | x | x | x
COc1cc(C2C(C#N)=C(N)OC3=C2C(=O)CC(C)(C)C3)c([N+](=O)[O-])cc1OC (stereo not given) | n | n | n | n | x | x | x | x
Cc1cccc(C)c1Nc1n[nH]c(=S)s1 | x | n | x | x | x | x | x | x
CCN(CC)C(=O)c1cc2c(=O)n3cccc(C)c3nc2s1 | n | n | n | 16 | n | n | n | 20
CC(C)Cn1c(-c2ccco2)nc2c(c(=O)c3ccccc3n2C)c1=O | n | n | n | 13.5 | n | n | n | 31.9
COc1ccc(-n2c(-c3ccc(C)cc3)n[nH]c2=S)cc1 | n | n | n | n | x | x | x | x
Cn1c(SCC(=O)NCCN2CCCCC2)nc2cccnc21 | x | n | x | x | x | x | x | x
SMILES | PfM18AAP inh | HGIII-sPLA2 inh | IMP-1 inh-1 | VIM-2 inh | IMP-1 inh-2 | VIM-2 FRET inh | TEM-1 counter | VIM-2 inh conf
Cc1cc(OCC(=O)NCCCn2ccnc2)c2c(C)c(C)c(=O)oc2c1 | n | n | n | 80 | n | n | n | 85
CC(=O)c1nc(N2C(=O)CC(Cc3cc(C)cc(C)c3)C2=O)sc1C (stereo not given) | n | n | n | n | x | x | x | x
Cc1cc(NCCCCO)n2c(nc3ccccc32)c1C#N | n | n | n | 19 | n | n | n | 40
O=C(/C=C/c1ccncc1)c1cc(Cl)ccc1O | n | n | n | n | x | x | x | x
COc1ccc(C2C(C(=O)c3ccco3)=C(O)C(=O)N2c2nnc(C)s2)cc1 (stereo not given) | n | n | n | n | x | x | x | x
Cc1cc(-c2ccco2)n2c(nc3ccccc32)c1C#N | n | n | n | 18 | n | 32 | n | 43
O=C(O)c1[nH]c2ccc(Cl)cc2c1CCN1C(=O)c2ccccc2C1=O | n | n | n | 65 | n | 79 | n | 74
CCOc1ccccc1NC(=S)NCc1ccccc1 | n | n | n | n | x | x | x | x
CCOC(=O)C1=CCN(S(=O)(=O)c2ccccc2F)C1c1ccccc1 (stereo not given) | x | n | x | x | x | x | x | x
COc1cnc(-c2ccccn2)nc1Oc1ccc(Cl)cc1 | n | n | n | n | x | x | x | x
CCOC(=O)CN1C(=O)N(c2ccc(OC)cc2)[C@H]2CC3c4ccccc4C[C@]3(C)[C@@H](C(=O)N(C)C3CCCCC3)C[C@H]21 (stereo not given in full) | x | n | x | x | x | x | x | x
Cc1ccccc1-n1c(-c2ccco2)n[nH]c1=S | 30.0 | n | n | 13.5 | n | 44.9 | n | 31.4
CCCCn1c(-c2ccoc2C)n[nH]c1=S | n | n | n | 16.2 | n | 45.4 | n | 30.2
COc1ccc(CN2C(=O)[C@@](O)(c3cccn3C)c3cc(Br)ccc32)cc1 | x | n | x | x | x | x | x | x
CCN1CCN(C(=O)CCn2c(=O)c3cccn3c3cccnc32)CC1 | n | n | n | 17.3 | n | n | n | 25.2
CC(C)Cn1c(-c2ccco2)n[nH]c1=S | n | n | n | 17.3 | n | 49.3 | n | 31.3
O=C(NCc1cccc(Cl)c1)c1cccc(OC2CCN(C(=O)C3CC3)CC2)c1 | n | n | n | 25 | n | n | n | n
COc1ccc(OCC2CN(C3CCCC3)S(=O)(=O)CCO2)cc1 (stereo not given) | x | n | x | x | x | x | x | x
CC(Oc1ccc2c3c(c(=O)oc2c1)CCCC3)C(=O)NCCCn1ccnc1 (stereo not given) | n | n | n | 23 | n | n | n | 40
CCCCc1ccc(-c2noc(CCC(=O)NCC)n2)cc1 | x | n | x | x | x | x | x | x
Cc1n[nH]c(=S)n(/N=C/c2cccs2)c1=O | n | n | n | n | x | x | x | x
CCN(CC)CCNc1c2c(c(C#N)c3nc4ccccc4n13)CCCC2 | n | n | n | n | x | x | x | x
O=C(CSc1nnc(NC(=O)c2c(F)cccc2Cl)s1)Nc1ccccc1F | n | n | n | n | x | x | x | x
Cc1cc(NCCCN2CCOCC2)n2c(nc3ccccc32)c1C#N | n | n | n | 40 | n | n | n | 57
Cc1n[nH]c(=S)n1-c1ccccc1 | n | n | n | 10 | x | x | x | x
